Like-named read-outs stand apart in the source and are kept apart here.
Tests used:
σ2R/Tmem97 = biological target: T1, σ2R/Tmem97 (Rattus norvegicus, UniProt Q5U3Y7); assay: Sigma 2 receptor competition binding with [3H]-ditolylguanidine; conditions: σ2R from rat PC12 cells
T1 sequence (Q5U3Y7 1-176): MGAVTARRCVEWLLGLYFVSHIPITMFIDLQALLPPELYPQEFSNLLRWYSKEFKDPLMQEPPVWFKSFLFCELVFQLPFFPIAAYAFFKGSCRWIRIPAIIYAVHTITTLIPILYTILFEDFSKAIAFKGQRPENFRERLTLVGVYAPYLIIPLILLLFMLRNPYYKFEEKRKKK

[1] = system: mouse spared nerve injury (SNI) model; assay: Mechanical sensitivity; type: in vivo; conditions: for effect on SNI-induced mechanical hypersensitivity: single IT injection, 10 μg, vs vehicle; for time after IT injection at which efficacy was seen (onset) / time through which antipain effect persisted: IT 10 μg
In short: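 Male C57Bl6/J mice with SNI (peroneal and tibial sciatic branches cut, sural spared), confirmed hypersensitive 2 weeks post-surgery and screened 21–60 days after SNI. Single intrathecal 10 μg in 5 μL saline (DMSO <5%, vehicle DMSO-matched). Blinded hindpaw von Frey, modified up–down, at set times. n = 4–11. Mean ± SEM; two-way ANOVA with Bonferroni. Repeat injections ≥14 days apart.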

[2] = Blood brain barrier crossing; type: in vivo; conditions: no data or reference given
[3] = system: SK-N-SH neuroblastoma cells; conditions: cited from earlier work
[4] = system: mouse spared nerve injury (SNI) model; assay: Mechanical sensitivity; type: in vivo; conditions: IV 100 mg/kg
In short: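 Male C57Bl6/J SNI mice, hindpaw mechanical hypersensitivity confirmed 2 weeks post-surgery. Tail-vein IV injection in 100 μL sterile saline (DMSO stock diluted; vehicle DMSO-matched): test compound 10 mg/kg, gabapentin 100 mg/kg, or vehicle, n = 6 each. Blinded von Frey testing (modified up–down) at set time points. Mean ± SEM; two-way ANOVA with Bonferroni post hoc.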

[5] = in vivo; cited from earlier work

**Q.** For `FC(F)(F)c1ccc(-c2ccc3c(c2)C2CC3CCCN2C2CCCC2)cc1` (racemic) [DKR-1051, (±)-2-Cyclopentyl-9-(4-(trifluoromethyl)phenyl)-1,2,3,4,5,6-hexa-hydro-1,6-methanobenzo[c]azocine], which “affinity at σ2R/Tmem97 (in words)” value (σ2R/Tmem97) is on record?
**A.** The value was “high affinity”.

**Q.** What about the “time of peak relief of mechanical hypersensitivity after dosing” value ([1]; IT) of the same molecule?
**A.** Its value is 48 h.

**Q.** And the “effect on SNI-induced mechanical hypersensitivity” value [1]?
**A.** Its value is “significant antimechanical hypersensitivity effects at either 24 or 48 h”.

**Q.** And the “blood brain barrier crossing” value [2]?
**A.** Its value is “cross the blood brain barrier”.

**Q.** And the “effect on intracellular Ca2+” value ([3]; SK-N-SH neuroblastoma cells)?
**A.** Its value is “induces a rapid Ca^2+ transient”.

**Q.** For `c1ccc(CCN2CCC3CC2c2ccccc23)cc1` (racemic) [JSS-1027, (±)-2-Phenethyl-2,3,4,5-tetrahydro-1H-1,5-methanobenzo[c]-azepine], which “affinity at σ2R/Tmem97 (in words)” value (σ2R/Tmem97) is on record?
**A.** The value was “low nM range”.

**Q.** And the “time after IT injection at which efficacy was seen (onset)” value [1]?
**A.** The value was 48 h.

**Q.** What about the “time through which antipain effect persisted” value [1] of the same molecule?
**A.** The value was 120 h.

**Q.** And the “effect on SNI-induced mechanical hypersensitivity” value [1]?
**A.** Its value is “significantly different from vehicle”.

**Q.** Which “time after IT injection at which efficacy was seen (onset)” value [1] does the source give for `CN1CCC2CC1c1cc(N3CCOCC3)ccc12` (racemic) [JWG-1014, (±)-2-Methyl-2,3,4,5-tetrahydro-1H-1,5-methanobenzo[c]-azepin-8-yl)morpholine] here?
**A.** Its value is 48 h.

**Q.** And the “time through which antipain effect persisted” value [1]?
**A.** Its value is 120 h.

**Q.** And the “effect on SNI-induced mechanical hypersensitivity” value [1]?
**A.** Its value is “significantly different from vehicle”.

**Q.** What does the source list for `Clc1ccc2c(c1)C1CC2CCCN1CC1CCCCC1` (racemic) [MFG-1046, (±)-9-Chloro-2-(cyclohexylmethyl)-1,2,3,4,5,6-hexahydro-1,6-methanobenzo[c]azocine]?
**A.** affinity at σ2R/Tmem97 (in words) (σ2R/Tmem97): low nM range; time after IT injection at which efficacy was seen (onset) [1]: 24 h; time through which antipain effect persisted [1]: 72 h; effect on SNI-induced mechanical hypersensitivity [1]: significantly different from vehicle

**Q.** Which results are given for `NCC1(CC(=O)O)CCCCC1` [Gabapentin, reference compound]?
**A.** effect on SNI-induced mechanical hypersensitivity ([4]; 1 and 3 h after injection): completely reversed mechanical hypersensitivity; mechanical hypersensitivity state ([4]; 24 h after injection): fully mechanically hypersensitive again

**Q.** With `CN1CCN(c2ccc3c(c2)[C@H]2C[C@@H]3CCN2C(=O)OCc2ccccc2)CC1` [SAS-0132] as the molecule, how does the “effect of co-administration on antinociceptive action of UKH-1114” value ([1]; SAS-0132 10 μg IT given at the same time as UKH-1114 10 μg) read?
**A.** Its value is “completely blocked the effect seen with UKH-1114 given alone”.

**Q.** What about the “effect of pretreatment on DKR-1051-induced Ca2+ transient” value ([3]; SK-N-SH neuroblastoma cells pretreated with SAS-0132) of the same molecule?
**A.** The value was “attenuated”.

**Q.** And the “blood brain barrier crossing” value [5]?
**A.** The value was “cross the blood brain barrier”.

**Q.** With `Fc1ccc(-n2cc(CCCCN3CCC4(CC3)OCc3ccccc34)c3ccccc32)cc1` [Siramesine, reference compound] as the molecule, how does the “effect on SNI-induced mechanical hypersensitivity” value [1] read?
**A.** The value was “small inhibitory effect on mechanical hypersensitivity that was significant at 24 and 48 h”.

Reference: PMC5715471 (ACS chemical neuroscience, 2017)
